# System: L02 cells
# Experiment: In vitro cytotoxicity assay on normal L02 cells
# Format: cell-based
# Settings: 10 μmol/L, 24 h, CCK8
# Outline: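 L02 cells grown in DMEM with 10% FBS and 1% penicillin-streptomycin at 37 °C, 5% CO2. Seeded at 5 × 10^3 cells/well, then 24 h before test compound at 10 μmol/L was added for another 24 h. Medium removed, 10% CCK8 added for 1 h at 37 °C. Absorbance read and viability calculated.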
structure (smiles),measurement,value
COc1nc(OCc2cccc(-c3ccccc3)c2C)ccc1CNCCNC(C)=O [BMS-202],Cytotoxicity on normal L02 cells,obvious cytotoxicity
